697 NFkB inh: inhibitors of PMA/ionomycin-induced NF-kB reporter, 697 cells, primary screen, B-cell NF-kB inhibitor project, cell-based, luminescence, uHTS; 697 B-cell NF-kB luciferase reporter, 16 h; AID 435022, 2010; hit rate 0.33% among 330,000; inhibition, % at 4 µM; in the data active = inhibition above about 35%
Jurkat NFkB inh: inhibitors of induced NF-kB luciferase reporter, primary screen, TCR NF-kB activation inhibitor project, cell-based, luminescence, uHTS; Jurkat, PMA/ionomycin-induced NF-kB luciferase reporter; inhibition, % at 4 µM; AID 435003, 2010; hit rate 0.53% among 330,000; in the data active = inhibition above about 50%
UPR XBP1 act: activators of adaptive XBP1 UPR arm, primary screen, cell-based, CHO-XBP1 luciferase reporter, luminescence, uHTS | IRE1-XBP1 UPR activation; percent of tunicamycin response, DMSO as zero | activation, % at 20 µM | hit rate 0.33% among 330,000;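 active = versus positive control, 20 µM dose yields 30% or more activation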;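 also: 100% = tunicamycin at 10 µg/mL and 0% = DMSO only wells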
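Material: CHO cell line with stable XBP1 luciferase reporter; buffer or medium: F12 medium containing 10% fetal bovine serum; compound: single point, 20 µM final compound, 1% DMSO; incubation: 6 h treatment, 37 °C; measured by: glow luminescence from Steady-Glo reagent; evaluation: activation, % of tunicamycin; control set: tunicamycin high, DMSO low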
Gli-Sufu antag: Gli-Sufu pathway antagonists, primary screen, luciferase luminescence, Sufu-KO-LIGHT cells, uHTS; Sufu-KO-LIGHT fibroblasts, Gli luciferase reporter luminescence; inhibition, % at 5 µM; hit rate 0.74% among 340,000; AID 588413, 2011;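 active = inhibition above about 55%, limit read from the data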;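 also: 0% = DMSO-treated cells and 100% = wells with medium but no cells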
UPR CHOP act: activators of apoptotic CHOP UPR arm, primary screen, cell-based, CHO-CHOP luciferase reporter, luminescence, uHTS; UPR activation; percent of tunicamycin response over DMSO baseline; activation, % at 10 µM; hit rate 0.34% among 330,000;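 active = at 10 µM dose, activation of 40% or more, normalized to positive control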;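 also: 100% = tunicamycin at 10 µg/mL and 0% = DMSO alone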
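Evaluation: % reporter activation, DMSO baseline versus tunicamycin full activation; System: CHO-CHOP luciferase reporter cell line; Input: 500 cells/well; Incubation: 6 h compound treatment, 37 °C; Measured by: Steady-Glo luciferase luminescence; Dosing: one dose, 10 µM in 0.5% DMSO; Buffer or medium: F12 medium, 10% FBS; Benchmarks: positive tunicamycin 10 µg/mL, negative DMSO alone.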
CHOP inh: inhibitors of CHOP promoter induction, primary screen, cell-based, unfolded protein response, luciferase reporter; CHO-K1 CHOP-promoter luciferase, tunicamycin-induced, 15-18 h; inhibition, % at 10 µM; hit rate 3.8% among 220,000;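 active = compounds that reduced the stress-induced luciferase reporter signal by more than about 70% of percent inhibition, limit read from the data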;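 also: 0% = tunicamycin plus vehicle and 100% = wells without tunicamycin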
Numbers without * were called inactive; · = no result given. Sampled rows, rich in hits. Any-hit rate of the full collection: about 3.9%.

SMILES | 697 NFkB inh | Jurkat NFkB inh | UPR XBP1 act | Gli-Sufu antag | UPR CHOP act | CHOP inh
CCCCCc1cc(=O)oc2c(C(CCN3CCCC(C)C3)c3ccc(OC)cc3)c(OC)cc(OC)c12 (centres undefined) | 6.2 | 12.9 | 19.2 | 11.5 | 7.4 | 71.3*
CCC1CSC(Nc2ccc(C(=O)/C=C/c3ccc(OC)c(OC)c3)cc2)=N1 (centres undefined) | -9.3 | 17.7 | 1.7 | 6.8 | 2.6 | 13.5
CCOc1cc(-c2c(C#N)c(N)nc3c2CCc2ccccc2-3)ccc1O | 30.1 | 29.6 | 1.7 | 35.3 | 3.0 | 78.0*
Cc1cc2cc(CNC(=S)NCc3ccccc3)ccc2n1C | -20.2 | 22.5 | -0.4 | 19.7 | -1.3 | -3.1
CCC(C)NC(=O)c1oc2ccc(S(=O)(=O)N3CCC4(CC3)OCCO4)cc2c1C (centres undefined) | 4.9 | -6.6 | -5.0 | -12.4 | 1.3 | ·
Cc1cc(C)nc(N2CCC(C(=O)Nc3ccc4c(c3)CCC4)CC2)n1 | 0.9 | -6.3 | -1.1 | 0.6 | -1.9 | 82.3*
O=S(=O)(NCc1cc(-c2ccccc2Cl)no1)c1ccc(Cl)cc1 | 11.3 | -0.5 | 2.7 | 1.9 | 1.7 | 73.9*
CCOc1ccc(-c2csc(/C(C#N)=C\c3ccc(O)c([N+](=O)[O-])c3)n2)cc1 | -24.4 | 18.2 | 2.9 | 24.6 | 6.1 | 93.7*
Cn1c(=O)c(C(=O)CN2CCc3ccccc32)c(N)n(Cc2ccccc2)c1=O | -26.6 | 2.1 | -0.2 | 12.9 | 0.9 | 46.5
N#C/C(=C(/O)COC(=O)COc1cccc(Br)c1)c1nc2ccccc2[nH]1 | 8.8 | 4.3 | -2.8 | -5.3 | 0.8 | 74.6*
Fc1ccc(-c2nnc(NC3=NCCCCC3)o2)cc1 | -95.4 | -16.3 | -10.5 | 7.5 | -8.0 | 75.0*
Cc1nnc(NC(=O)c2cc(S(=O)(=O)N3CCCCC3)ccc2Cl)s1 | 1.5 | 7.8 | -1.1 | -1.2 | 1.4 | ·
O=C(CN1CCOCC1)Nc1ccc(-c2nc3ccccc3[nH]2)cc1 | -23.2 | -36.4 | 3.5 | 9.6 | 2.4 | 0.5
Cc1ccccc1-c1cc(C(=O)Nc2sc(C)c(C)c2C(N)=O)c2ccccc2n1 | 0.3 | 1.2 | 3.9 | 9.0 | 1.2 | 74.8*
Cc1ccc(OC(C)C(=O)N(C)c2ccccc2)c([N+](=O)[O-])n1 (centres undefined) | 2.1 | -10.6 | -1.5 | -2.4 | -3.2 | ·
CCC(C)n1cnc2c(c1=O)c1nc3ccccc3nc1n2-c1ccc2c(c1)OCCO2 (centres undefined) | -6.0 | 8.3 | -1.6 | 3.5 | -0.8 | 82.7*
O=C(Nc1c(-c2ccccc2)nc2ccccn12)c1ccccc1F | -7.6 | 43.8 | -2.5 | 10.3 | 1.6 | ·
O=C(c1cc(NC(=O)C23CC4CC(CC(C4)C2)C3)cc(NC(=O)C23CC4CC(CC(C4)C2)C3)c1)N1CCCCC1 | 9.4 | -14.4 | -1.5 | 21.3 | 10.2 | 70.8*
Cc1ccc(S(=O)(=O)N(C)C)cc1NC(=S)N1CCN(Cc2ccc3c(c2)OCO3)CC1 | -26.2 | 19.9 | 2.2 | 55.1* | 0.0 | 33.6
COc1cc(S(=O)(=O)N2CCC(c3nc4ccccc4s3)CC2)ccc1S(=O)(=O)NC1CCCC1 | -30.4 | 28.3 | -2.0 | 13.9 | -1.5 | 36.2
CCC(C)Sc1nc2c(cnn2-c2ccccc2)c(=O)[nH]1 (centres undefined) | 7.0 | 14.8 | 7.5 | 0.3 | -0.8 | 77.7*
S=C(NCc1ccco1)N1CCN(c2ccc(Cl)cc2)CC1 | -2.4 | -4.1 | -0.2 | 4.1 | -2.8 | 17.5
FC(F)(F)c1ccc(NC(=S)NC2CCCCC2)cc1 | -15.3 | -49.4 | 2.1 | -19.2 | 8.1 | 88.1*
COc1ccccc1C(=O)Nc1nnc(-c2ccc(F)cc2)s1 | -38.4 | -31.6 | 4.4 | -60.8 | 8.7 | ·
CCOc1cc(CNc2ccc(N(C)C)cc2)cc(Br)c1OCC(=O)NC(C)(C)C | -91.1 | -66.6 | 2.4 | 11.6 | -1.6 | 94.9*
SMILES | 697 NFkB inh | Jurkat NFkB inh | UPR XBP1 act | Gli-Sufu antag | UPR CHOP act | CHOP inh
Cc1ccc(NC(=O)CSc2n[nH]c(-c3cccnc3)n2)cc1Cl | 9.9 | 4.2 | 1.7 | 11.5 | -0.2 | ·
COc1ccc(NC(=O)C(NS(=O)(=O)c2cccs2)C(C)C)cc1Cl (centres undefined) | 3.2 | -16.9 | -6.1 | 10.9 | 1.2 | ·
N/C(=N\OC(=O)c1cc(-c2ccccc2)nc2ccccc12)c1ccccn1 | 4.6 | 12.9 | 8.1 | 9.9 | 2.4 | 74.1*
Cc1ccc2oc3ccccc3c(=O)c2c1 | · | · | · | -19.4 | · | ·
Cc1cc(Br)ccc1NC(=O)CN1C(=O)C2C3CC(c4ccccc4)C(C3)C2C1=O (centres undefined) | 1.9 | 10.5 | 2.5 | -24.9 | 1.9 | 84.6*
O=C(O)C(Oc1ccc2cc(-c3ccc(Cl)cc3)c(=O)oc2c1)c1ccccc1 (centres undefined) | -3.2 | -6.3 | -5.4 | -1.8 | 0.1 | ·
COc1ccc(/C=N/Nc2nc(Nc3ccccc3)nc(N3CCCC3)n2)cc1[N+](=O)[O-] | 16.5 | -4.4 | 13.3 | 10.1 | 39.3 | 83.5*
C=CCCC(=O)NC1CCCc2c1cnn2-c1ccccc1F (centres undefined) | -10.2 | -7.1 | -4.8 | -1.5 | -1.4 | ·
COc1cc(C=NO)nc(-c2ccccn2)c1 | · | · | · | 86.7* | · | ·
O=C(CCc1ccccc1)NC(NC(=S)Nc1cccc(Cl)c1)C(Cl)(Cl)Cl (centres undefined) | 4.8 | 11.3 | -1.0 | 2.9 | 9.8 | 39.5
O=C(NC1CCCC1)C(c1ccc(F)cc1)N(Cc1ccccc1Cl)C(=O)CCl (centres undefined) | -51.6 | -4.3 | 6.5 | 6.0 | 10.0 | 107.7*
CON(C)C(=O)C[C@@H]1C[C@H](OC(=O)c2ccc([N+](=O)[O-])cc2)CN1C(=O)OC(C)(C)C | 10.1 | -0.1 | 0.3 | -7.7 | -1.4 | ·
COc1cc(S(=O)(=O)Nc2ccc(C)cc2)ccc1N=Cc1c(C)c(C#N)c(=O)n(C)c1O | 3.1 | -0.1 | 13.0 | 0.5 | 0.4 | 74.2*
CC(C)(C)c1cccc(/C=N/O)c1O | -3.6 | 11.5 | 3.2 | 7.4 | 1.3 | 75.5*
COc1c(F)c(F)c(C(=O)Nc2ccc(-c3nc4ccccc4[nH]3)cc2)c(F)c1F | -37.2 | -27.3 | -0.5 | 12.2 | 0.8 | 83.3*
CCOc1ccccc1CN1CCNC(=O)C1CC(=O)N(C)Cc1cnccn1 (centres undefined) | 20.2 | 2.9 | -4.0 | -6.0 | -3.2 | ·
CC(C)CC(=O)Nc1nnc(-c2ccco2)s1 | -25.2 | -31.9 | 3.1 | -48.5 | 6.9 | 84.3*
Oc1ccc(N=Nc2nc(-c3ccccc3)c(-c3ccccc3)[nH]2)cc1 | -6.5 | 16.2 | 0.3 | 15.5 | 9.9 | 92.5*

Assay outcomes deposited in PubChem BioAssay by several laboratories.
